According to ChEMBL document CHEMBL4837210 (Eur J Med Chem, 2021):

Columns and labels:
Assay type in all cases: functional
Bacillus subtilis = test: Antibacterial activity against penicillin-susceptible Bacillus subtilis ATCC 9372 assessed as bacterial growth inhibition incubated for 24 hrs by CLSI protocol based broth microdilution method
Bacillus pumilus = test: Antibacterial activity against penicillin-susceptible Bacillus pumilus CMCC 63202 assessed as bacterial growth inhibition by broth dilution method; details: time 24 hrs
Method in brief: (§1)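 Broth microdilution in Mueller Hinton broth. A 0.5 McFarland suspension was diluted tenfold, giving an inoculum of 1.5 × 10⁷ cfu/mL. This was added to 2-fold serial compound dilutions from […]. Plates were incubated aerobically at 37 °C for 24 h. MIC was the lowest concentration with no visible turbidity.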

Staphylococcus aureus [1] = test: Antibacterial activity against erythromycin-susceptible Staphylococcus aureus ATCC 25923 assessed as bacterial growth inhibition incubated for 24 hrs by CLSI protocol based broth microdilution method
Streptococcus pyogenes [2] = test: Antibacterial activity against erythromycin-susceptible Streptococcus pyogenes clinical isolate 1 assessed as bacterial growth inhibition incubated for 24 hrs by CLSI protocol based broth microdilution method
Pseudomonas aeruginosa = test: Antibacterial activity against penicillin-susceptible Pseudomonas aeruginosa ATCC27853 assessed as bacterial growth inhibition incubated for 24 hrs by CLSI protocol based broth microdilution method
Escherichia coli = test: Antibacterial activity against penicillin-susceptible Escherichia coli ATCC 25922 assessed as inhibition of bacterial growth measured by broth microdilution method; details: time 24 hrs; method in brief: as §1
Staphylococcus aureus [3] = test: Antibacterial activity against methicillin-resistant Staphylococcus aureus ATCC 43300 assessed as inhibition of bacterial growth by broth microdilution method; details: time 24 hrs
Method in brief: (§2)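 Broth microdilution MIC. A 0.5 McFarland suspension was diluted 10-fold and added at 1.5 × 10⁷ cfu/mL to 2-fold dilutions (0.125–64) in Mueller Hinton broth. Incubated aerobically 24 h at 37 °C. MIC was the lowest concentration with no visible turbidity.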

Staphylococcus aureus [4] = test: Antibacterial activity against penicillin-resistant Staphylococcus aureus assessed as inhibition of bacterial growth measured by broth microdilution method; details: time 24 hrs; method in brief: as §2
Staphylococcus aureus [5] = test: Antibacterial activity against Staphylococcus aureus assessed as inhibition of bacterial growth measured by broth microdilution method; details: time 24 hrs; method in brief: as §1
[6] = test system: Staphylococcus epidermidis; test: Antibacterial activity against penicillin-resistant Staphylococcus epidermidis assessed as inhibition of bacterial growth measured by broth microdilution method; details: time 24 hrs
Streptococcus pyogenes [7] = test: Antibacterial activity against erythromycin-resistant Streptococcus pyogenes 2 assessed as bacterial growth inhibition incubated for 24 hrs by CLSI protocol based broth microdilution method

Work on `Cc1ccc(/C=C/c2c3ccccc3[n+](C)c3ccccc23)cc1.[I-]` yielded an MIC (Bacillus subtilis) of 1 µg/mL, an MIC (Bacillus pumilus) of 0.5 µg/mL and an MIC (Staphylococcus aureus [1]) of 0.5 µg/mL. For the same compound, the MIC (Streptococcus pyogenes [2]) was 0.25 µg/mL, the MIC (Pseudomonas aeruginosa) was > 64 µg/mL and the MIC (Escherichia coli) was 64 µg/mL. The MIC (Staphylococcus aureus [3]) was 4 µg/mL, the MIC (Staphylococcus aureus [4]) was 8 µg/mL and the MIC (Staphylococcus aureus [5]) was 1 µg/mL. For the same compound, the MIC [6] was 2 µg/mL and the MIC (Streptococcus pyogenes [7]) was 0.5 µg/mL.

For `CCNc1c2ccccc2[n+](C)c2ccccc12.[Cl-]`, the MIC (Bacillus subtilis) was 64 µg/mL, the MIC (Bacillus pumilus) was > 64 µg/mL and the MIC (Staphylococcus aureus [1]) was > 64 µg/mL. The MIC (Streptococcus pyogenes [2]) was 64 µg/mL, the MIC (Pseudomonas aeruginosa) was > 64 µg/mL and the MIC (Escherichia coli) was > 64 µg/mL. The MIC (Staphylococcus aureus [3]) was > 64 µg/mL, the MIC (Staphylococcus aureus [5]) was > 64 µg/mL and the MIC [6] was > 64 µg/mL. For the same compound, the MIC (Streptococcus pyogenes [7]) was 64 µg/mL.

Work on `C[n+]1c2ccccc2c(-c2ccc(C(F)(F)F)cc2)c2ccccc21.[I-]` yielded an MIC (Bacillus subtilis) of 4 µg/mL, an MIC (Bacillus pumilus) of 16 µg/mL and an MIC (Staphylococcus aureus [1]) of 1 µg/mL. For the same compound, the MIC (Streptococcus pyogenes [2]) was 1 µg/mL, the MIC (Pseudomonas aeruginosa) was > 64 µg/mL and the MIC (Escherichia coli) was > 64 µg/mL. The MIC (Staphylococcus aureus [3]) was 4 µg/mL, the MIC (Staphylococcus aureus [4]) was 64 µg/mL and the MIC (Staphylococcus aureus [5]) was 2 µg/mL. It also gave an MIC [6] of 32 µg/mL and an MIC (Streptococcus pyogenes [7]) of 2 µg/mL.

In the case of `C[n+]1c2ccccc2c(Nc2nccs2)c2ccccc21.[Cl-]`, the MIC (Bacillus subtilis) is reported as > 64 µg/mL, the MIC (Bacillus pumilus) is reported as > 64 µg/mL and the MIC (Staphylococcus aureus [1]) is reported as > 64 µg/mL. For the same compound, the MIC (Streptococcus pyogenes [2]) was > 64 µg/mL, the MIC (Pseudomonas aeruginosa) was > 64 µg/mL and the MIC (Escherichia coli) was > 64 µg/mL. The MIC (Staphylococcus aureus [3]) was > 64 µg/mL, the MIC (Staphylococcus aureus [5]) was > 64 µg/mL and the MIC [6] was > 64 µg/mL. The MIC (Streptococcus pyogenes [7]) was > 64 µg/mL.

`CCCCc1ccc(/C=C/c2c3ccccc3[n+](C)c3ccccc23)cc1.[I-]` was tested, and the MIC (Bacillus subtilis) was 1 µg/mL, the MIC (Bacillus pumilus) was 0.5 µg/mL and the MIC (Staphylococcus aureus [1]) was 1 µg/mL. The MIC (Streptococcus pyogenes [2]) was 0.5 µg/mL, the MIC (Pseudomonas aeruginosa) was > 64 µg/mL and the MIC (Escherichia coli) was > 64 µg/mL. It also gave an MIC (Staphylococcus aureus [3]) of 8 µg/mL, an MIC (Staphylococcus aureus [4]) of 8 µg/mL and an MIC (Staphylococcus aureus [5]) of 2 µg/mL. The MIC [6] was 2 µg/mL and the MIC (Streptococcus pyogenes [7]) was 0.5 µg/mL.

In the case of `COc1ccc(Nc2c3ccccc3[n+](C)c3ccccc23)c(OC)c1.[Cl-]`, the MIC (Bacillus subtilis) is reported as > 64 µg/mL, the MIC (Bacillus pumilus) is reported as > 64 µg/mL and the MIC (Staphylococcus aureus [1]) is reported as > 64 µg/mL. For the same compound, the MIC (Streptococcus pyogenes [2]) was > 64 µg/mL, the MIC (Pseudomonas aeruginosa) was > 64 µg/mL and the MIC (Escherichia coli) was > 64 µg/mL. For the same compound, the MIC (Staphylococcus aureus [3]) was > 64 µg/mL, the MIC (Staphylococcus aureus [5]) was > 64 µg/mL and the MIC [6] was > 64 µg/mL. The MIC (Streptococcus pyogenes [7]) was > 64 µg/mL.

Compound `C[n+]1c2ccccc2c(-c2ccccc2)c2ccccc21.[I-]` has an MIC (Bacillus subtilis) of 16 µg/mL, an MIC (Bacillus pumilus) of 32 µg/mL and an MIC (Staphylococcus aureus [1]) of 2 µg/mL. For the same compound, the MIC (Streptococcus pyogenes [2]) was 8 µg/mL, the MIC (Pseudomonas aeruginosa) was > 64 µg/mL and the MIC (Escherichia coli) was > 64 µg/mL. For the same compound, the MIC (Staphylococcus aureus [3]) was > 64 µg/mL, the MIC (Staphylococcus aureus [4]) was > 64 µg/mL and the MIC (Staphylococcus aureus [5]) was 8 µg/mL. The MIC [6] was > 64 µg/mL and the MIC (Streptococcus pyogenes [7]) was 32 µg/mL.

`CCc1ccc(/C=C/c2c3ccccc3[n+](C)c3ccccc23)cc1.[I-]` was tested, and the MIC (Bacillus subtilis) was 1 µg/mL, the MIC (Bacillus pumilus) was 1 µg/mL and the MIC (Staphylococcus aureus [1]) was 0.5 µg/mL. The MIC (Streptococcus pyogenes [2]) was 0.5 µg/mL, the MIC (Pseudomonas aeruginosa) was > 64 µg/mL and the MIC (Escherichia coli) was 64 µg/mL. It also gave an MIC (Staphylococcus aureus [3]) of 2 µg/mL, an MIC (Staphylococcus aureus [4]) of 8 µg/mL and an MIC (Staphylococcus aureus [5]) of 1 µg/mL. The MIC [6] was 4 µg/mL and the MIC (Streptococcus pyogenes [7]) was 1 µg/mL.

Compound `C[n+]1c2ccccc2c(/C=C/c2ccc(Cl)cc2)c2ccccc21.[I-]` has an MIC (Bacillus subtilis) of 2 µg/mL, an MIC (Bacillus pumilus) of 1 µg/mL and an MIC (Staphylococcus aureus [1]) of 1 µg/mL. For the same compound, the MIC (Streptococcus pyogenes [2]) was 1 µg/mL, the MIC (Pseudomonas aeruginosa) was > 64 µg/mL and the MIC (Escherichia coli) was > 64 µg/mL. For the same compound, the MIC (Staphylococcus aureus [3]) was 2 µg/mL, the MIC (Staphylococcus aureus [4]) was 4 µg/mL and the MIC (Staphylococcus aureus [5]) was 2 µg/mL. The MIC [6] was 2 µg/mL and the MIC (Streptococcus pyogenes [7]) was 1 µg/mL.

`CCCCCCCNc1c2ccccc2[n+](C)c2ccccc12.[Cl-]` gave an MIC (Bacillus subtilis) of 32 µg/mL, an MIC (Bacillus pumilus) of 32 µg/mL and an MIC (Staphylococcus aureus [1]) of 16 µg/mL. The MIC (Streptococcus pyogenes [2]) was 16 µg/mL, the MIC (Pseudomonas aeruginosa) was > 64 µg/mL and the MIC (Escherichia coli) was > 64 µg/mL. The MIC (Staphylococcus aureus [3]) was 32 µg/mL, the MIC (Staphylococcus aureus [4]) was 16 µg/mL and the MIC (Staphylococcus aureus [5]) was 16 µg/mL. For the same compound, the MIC [6] was 32 µg/mL and the MIC (Streptococcus pyogenes [7]) was 32 µg/mL.

In the case of `C[n+]1c2ccccc2c(Nc2ccccn2)c2ccccc21.[Cl-]`, the MIC (Bacillus subtilis) is reported as 64 µg/mL, the MIC (Bacillus pumilus) is reported as > 64 µg/mL and the MIC (Staphylococcus aureus [1]) is reported as > 64 µg/mL. The MIC (Streptococcus pyogenes [2]) was > 64 µg/mL, the MIC (Pseudomonas aeruginosa) was > 64 µg/mL and the MIC (Escherichia coli) was > 64 µg/mL. The MIC (Staphylococcus aureus [3]) was > 64 µg/mL, the MIC (Staphylococcus aureus [5]) was > 64 µg/mL and the MIC [6] was > 64 µg/mL. The MIC (Streptococcus pyogenes [7]) was > 64 µg/mL.

`C[n+]1c2ccccc2c(Nc2ccncn2)c2ccccc21.[Cl-]` showed an MIC (Bacillus subtilis) of 16 µg/mL, an MIC (Bacillus pumilus) of 64 µg/mL and an MIC (Staphylococcus aureus [1]) of 16 µg/mL. For the same compound, the MIC (Streptococcus pyogenes [2]) was > 64 µg/mL, the MIC (Pseudomonas aeruginosa) was > 64 µg/mL and the MIC (Escherichia coli) was > 64 µg/mL. The MIC (Staphylococcus aureus [3]) was 32 µg/mL, the MIC (Staphylococcus aureus [4]) was > 64 µg/mL and the MIC (Staphylococcus aureus [5]) was 32 µg/mL. The MIC [6] was > 64 µg/mL and the MIC (Streptococcus pyogenes [7]) was > 64 µg/mL.

For `CCOc1ccc(/C=C/c2c3ccccc3[n+](C)c3ccccc23)cc1.[I-]`, the MIC (Bacillus subtilis) was 2 µg/mL, the MIC (Bacillus pumilus) was 16 µg/mL and the MIC (Staphylococcus aureus [1]) was 0.5 µg/mL. The MIC (Streptococcus pyogenes [2]) was < 0.125 µg/mL, the MIC (Pseudomonas aeruginosa) was > 64 µg/mL and the MIC (Escherichia coli) was > 64 µg/mL. For the same compound, the MIC (Staphylococcus aureus [3]) was 2 µg/mL, the MIC (Staphylococcus aureus [4]) was 8 µg/mL and the MIC (Staphylococcus aureus [5]) was 1 µg/mL. For the same compound, the MIC [6] was 4 µg/mL and the MIC (Streptococcus pyogenes [7]) was 0.5 µg/mL.

In the case of `CC(C)Nc1c2ccccc2[n+](C)c2ccccc12.[Cl-]`, the MIC (Bacillus subtilis) is reported as > 64 µg/mL, the MIC (Bacillus pumilus) is reported as > 64 µg/mL and the MIC (Staphylococcus aureus [1]) is reported as > 64 µg/mL. The MIC (Streptococcus pyogenes [2]) was > 64 µg/mL, the MIC (Pseudomonas aeruginosa) was > 64 µg/mL and the MIC (Escherichia coli) was > 64 µg/mL. The MIC (Staphylococcus aureus [3]) was > 64 µg/mL, the MIC (Staphylococcus aureus [5]) was > 64 µg/mL and the MIC [6] was > 64 µg/mL. The MIC (Streptococcus pyogenes [7]) was > 64 µg/mL.
